Assay results reported in ChEMBL document CHEMBL2321821, “Inhibition of the β-carbonic anhydrases from Mycobacterium tuberculosis with C-cinnamoyl glycosides: identification of the first inhibitor with anti-mycobacterial activity” (Bioorg Med Chem Lett, 2013).
≈ marks a conversion by molar mass, not a printed value. Calls of active or inactive are those of the source. No cut-off for these calls is given here.

Legend:
[1] = Inhibition of Mycobacterium tuberculosis Rv3273 beta-carbonic anhydrase by stopped flow assay
Procedure, shortened: (§1)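 Recombinant mtCA enzyme. CO2 hydration was followed by stopped-flow with phenol red indicator (0.02 mM) read at 557 nm, in 20 mM Hepes pH 7.5 with 20 mM Na2SO4, over 10–100 s. CO2 was 1.7–17 mM. Inhibitor was diluted in water and preincubated with enzyme 15 min at room temperature. Uncatalyzed rate subtracted; three determinations.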

[2] = Inhibition of Mycobacterium tuberculosis Rv1284 beta-carbonic anhydrase by stopped flow assay; procedure, shortened: as §1
[3] = tested on: Mycobacterium tuberculosis; test: Antimicrobial activity against Mycobacterium tuberculosis H37Rv assessed as growth inhibition at 100 ug/ml after 7 days by serial twofold dilution method; assay type: functional, organism-based
Procedure, shortened: (§2)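 Broth microdilution against H37Rv in Middlebrook 7H9-ADS-G, with 0.05% Tween 80. Compounds from DMSO stock (10 mg/ml), twofold serial dilution on plate. Inoculum is a 1/25 dilution of a mid-log suspension (McFarland 1.0), ~10⁶ CFU per well. Rifampicin control; growth and sterility controls. Incubated 37 °C for 7 days. Growth read visually by turbidity; run in duplicate.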

[4] = tested on: Mycobacterium tuberculosis; test: Antimicrobial activity against Mycobacterium tuberculosis H37Rv assessed as growth inhibition at 50 ug/ml after 7 days by serial twofold dilution method; assay type: functional, organism-based; procedure, shortened: as §2
[5] = Inhibition of Mycobacterium tuberculosis Rv3588c beta-carbonic anhydrase by stopped flow assay; procedure, shortened: as §1
[6] = tested on: Mycobacterium tuberculosis; test: Antimicrobial activity against Mycobacterium tuberculosis H37Rv after 30 days; assay type: functional
Procedure, shortened: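 M. tuberculosis H37Rv, fresh culture, ~1 × 10³ CFU plated onto solid Middlebrook 7H11 with ADS (1/10 v/v) and glycerol (1% v/v). Compound added to molten medium in wells at chosen concentrations. Incubated 37 °C for 30 days, then inspected visually. MIC99.9% taken as the concentration giving 99.9% reduction in cell counts.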

[7] = tested on: Mycobacterium tuberculosis; test: Antimicrobial activity against Mycobacterium tuberculosis H37Rv assessed as growth inhibition at < /= 25 ug/ml after 7 days by serial twofold dilution method; assay type: functional, organism-based; procedure, shortened: as §2

SMILES	Ki [1] [µM]	Ki [2] [µM]	growth inhibition (GI) [3]	growth inhibition (GI) [4]	Ki [5] [µM]	MIC [6] [µg/mL]	growth inhibition (GI) [7]
Oc1ccccc1 [PHENOL]	79	64	–	–	–	–	–
CC(=O)OC[C@H]1O[C@@H](CC(=O)/C=C/c2cccc(O)c2)[C@H](OC(C)=O)[C@@H](OC(C)=O)[C@@H]1OC(C)=O	19	2.1	Active	Active	0.64	3.12 (≈ 6.35 µM)	inactive
CC(=O)OC[C@H]1O[C@@H](CC(=O)/C=C/c2ccc(O)cc2)[C@H](OC(C)=O)[C@@H](OC(C)=O)[C@@H]1OC(C)=O	13.1	2.9	Active	Active	0.35	> 100	inactive
O=C(/C=C/c1ccc(O)cc1)C[C@@H]1O[C@H](CO)[C@H](O)[C@H](O)[C@H]1O	4.13	4.5	inactive	inactive	0.94	–	inactive
O=C(/C=C/c1ccc(O)cc1)C[C@@H]1O[C@H](CO)[C@@H](O)[C@H](O)[C@H]1O	4.13	0.93	Active	Active	0.13	–	inactive
CC(=O)OC[C@H]1O[C@@H](CC(=O)/C=C/c2ccc(O)cc2)[C@H](OC(C)=O)[C@@H](OC(C)=O)[C@H]1OC(C)=O	12	4.5	inactive	inactive	1.15	–	inactive
O=C(/C=C/c1cccc(O)c1)C[C@@H]1O[C@H](CO)[C@H](O)[C@H](O)[C@H]1O	3.25	1.16	Active	Active	0.51	100 (≈ 308 µM)	inactive
O=C(/C=C/c1cccc(O)c1)C[C@@H]1O[C@H](CO)[C@@H](O)[C@H](O)[C@H]1O	6.21	0.14	inactive	inactive	0.24	–	inactive
CC(=O)OC[C@H]1O[C@@H](CC(=O)/C=C/c2cccc(O)c2)[C@H](OC(C)=O)[C@@H](OC(C)=O)[C@H]1OC(C)=O	15.6	3.8	inactive	inactive	0.87	–	inactive
